Measured values: ChEMBL document CHEMBL1158037, “Taraxasterane- and ursane-type triterpenes from Nerium oleander and their biological activities” (J Nat Prod, 2006)

Tests used:
[1] = test system: A549; test: Antiinflammatory activity in human A549 cells assessed as inhibition of ICAM1 induction pretreated for 1 hr before IL1alpha challenge and incubated for 6 hrs in presence of IL1alpha; format: functional, cell-based
Method in brief: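 A549 cells (human lung carcinoma, used as endothelial model) exposed to a range of compound concentrations for 1 h, then IL-1α added and culture continued 6 h. ICAM-1 measured by primary and secondary antibodies plus enzyme substrate, absorbance at 415 nm. Triplicate cultures; IC50 reported.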

[2] = test system: A549; test: Cytotoxicity against human A549 cells after 24 hrs by MTT assay; format: functional, cell-based; details: A549, 24 h
Method in brief: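 A549 cells incubated 24 h with serial dilutions of compound; viability (%) by MTT used to derive IC50. Triplicate cultures.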

[3] = Cytotoxicity against human WI38 cells by WST-8 assay; format: cell-based; details: WI-38
Method in brief: (§1)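 Growth inhibition of WI-38, VA-13 and HepG2 cells, with Taxol and ADM as positive controls; IC50 taken as concentration giving 50% growth inhibition.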

[4] = test system: WI-38 VA13; test: Cytotoxicity against human VA-13 cells by WST-8 assay; format: functional, cell-based; method in brief: as §1
[5] = Cytotoxicity against human Hep G2 by WST-8 assay; format: functional; details: HepG2; method in brief: as §1

IC50 [1] [µM]	Structure (SMILES)	IC50 [2] [µM]	IC50 [3] [µM]	IC50 [4] [µM]	IC50 [5] [µM]
> 316	C[C@H]1[C@@H]2[C@H]3CC[C@@H]4[C@@]5(C)CC[C@H](O)C(C)(C)[C@@H]5CC[C@@]4(C)[C@]3(C)CC[C@@]23C=C[C@]1(C)OC3	> 316	83.8	111	155
80	CO[C@H]1O[C@@]2(C)CC[C@@]13CC[C@]1(C)[C@H](CC[C@@H]4[C@@]5(C)CC[C@H](O)C(C)(C)[C@@H]5CC[C@]41C)[C@H]3[C@@H]2C	76	11.8	11.7	10.3
> 316	C[C@H]1[C@H](C)CC[C@]2(O)CC[C@]3(C)C(=CC[C@@H]4[C@@]5(C)CC[C@H](O)C(C)(C)[C@@H]5CC[C@]43C)[C@H]12	> 316	20.1	108	21.1
158	C[C@H]1[C@H](C)CC[C@]2(C=O)CC[C@]3(C)C(=CC[C@@H]4[C@@]5(C)CC[C@H](O)C(C)(C)[C@@H]5CC[C@]43C)[C@H]12	205	94.7	85.4	99
